Assay outcomes as filed in PubChem BioAssay.
HNF4A DNA FP – change in binding of human HNF4 alpha to DNA | HNF4a-FITC DNA binding, fluorescence polarization, 1 h | activity change, % at 10 µM | hit rate 0.3% among 360,000; in the data active = activity change above about 30%, passing the limit was not always enough
NR1D1 modulator – modulates human Rev-erb alpha binding to DNA; P20393; Rev-erbα–FITC-DNA binding, fluorescence polarization, 90 min; activity, % at 10 µM; hit rate 0.79% among 370,000; AID 1259318;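 active = activity above about 14%, limit read from the data; passing the limit was not always enough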
TPT1 inhibitor – inhibitors of Candida albicans tRNA 2'-phosphotransferase TPT1. recombinant caTPT1, FP RNA substrate dephosphorylation. inhibition, % at 5 µM. hit rate 0.81% among 300,000;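 active = inhibition above the mean of all tested compounds plus 3 SD, set per screening campaign, cut at about 24% in these data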
CSN deneddyl inh – blocks human CSN-mediated cullin deneddylation; Purified CSN, SCF-Nedd8-OG deneddylation, fluorescence polarization; inhibition, % at 12.5 µM; hit rate 0.38% among 360,000; AID 651999;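 active = pattern-corrected inhibition above about 35%, with an unprinted fluorescence ratio check between 0.5 and 1.5, limit read from the data, passing the limit was not always enough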
Target sequence (Q92905 whole entry, looked up, one chain of several): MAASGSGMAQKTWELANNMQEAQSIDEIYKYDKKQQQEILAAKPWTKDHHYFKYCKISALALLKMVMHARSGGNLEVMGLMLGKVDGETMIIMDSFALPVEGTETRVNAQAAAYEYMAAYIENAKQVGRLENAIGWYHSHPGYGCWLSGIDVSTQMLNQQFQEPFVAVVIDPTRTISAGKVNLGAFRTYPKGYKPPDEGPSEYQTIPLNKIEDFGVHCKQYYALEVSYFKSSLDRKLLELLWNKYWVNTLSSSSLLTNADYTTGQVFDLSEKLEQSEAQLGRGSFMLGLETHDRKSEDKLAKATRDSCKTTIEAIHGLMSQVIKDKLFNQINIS
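Test system: purified human Csn5 enzyme expressed in HEK293T cells. Amount: 0.24 nM enzyme. Reagent: SCFSkp2-Nedd8OG substrate at 10 nM final. Schedule: 90 min incubation of compound, enzyme and substrate at room temperature. Detection: fluorescence polarization. Read-out: % inhibition of substrate cleavage by Csn5.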
TPT1 inh confirm – confirmation of Candida albicans TPT1 inhibitors | AID 2149 | hit rate 74% among 2,400 | inhibition, % at 5 µM | recombinant caTPT1, fluorescence polarization, RNase T1 coupled | shares compounds with TPT1 inhibitor;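 active = inhibition above the primary screen limit, the mean inhibition of all tested compounds plus 3 SD, cut at about 25% in these data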
RNase T1 counter – counter-screen for TPT1 inhibitors: inhibitors of Aspergillus oryzae RNase T1 | shares compounds with TPT1 inhibitor | RNase T1 cleavage, fluorescence polarization, 1536-well | inhibition, % at 5 µM | hit rate 83% among 2,400;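 active = inhibition above the solvent-only control well mean plus 3 SD, limit set per screening run, cut at about 23% in these data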;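 note: inhibitors block cleavage so intact labeled substrate keeps polarization high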
Target sequence (P00651 whole entry, looked up): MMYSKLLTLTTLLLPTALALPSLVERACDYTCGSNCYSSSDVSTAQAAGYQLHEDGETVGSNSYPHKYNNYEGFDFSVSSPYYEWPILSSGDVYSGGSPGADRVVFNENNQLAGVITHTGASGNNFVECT
Each line names hits and unclear results; the compound was inactive in the other large screens (follow-up assays come after a bar, where shown). Most compounds without a hit are left out; they make up all but 1.7% or so of the library.

CC(NC(=O)CC1Nc2ccccc2NC1=O)c1ccccc1 (centres undefined)	TPT1 inhibitor 29.8 | TPT1 inh confirm 39.2 | RNase T1 counter 52.1
COc1ccccc1CNC(=O)C1CCC(CNS(=O)(=O)c2ccc(C)cc2)CC1 (centres undefined)	none
O=C(C1CCCN(S(=O)(=O)c2ccccc2[N+](=O)[O-])C1)N1CCN(Cc2ccccc2)CC1 (centres undefined)	none (no result: HNF4A DNA FP, TPT1 inhibitor, CSN deneddyl inh)
O=C(CSc1nnc(-c2ccc(Cl)cc2)n1C1CCCCC1)NN=Cc1c(O)ccc2ccccc12	none (no result: HNF4A DNA FP, TPT1 inhibitor, CSN deneddyl inh)
CCN(CC)c1ccc2cc(-c3nnc(-c4ccccc4)o3)c(=O)oc2c1	TPT1 inhibitor 117 | TPT1 inh confirm 122 | RNase T1 counter 115
COc1cccc(CNC(=O)[C@H]2CCCN2C(=O)[C@H]2CCCN2C(=O)c2cccc(Cl)c2)c1	none (no result: HNF4A DNA FP, TPT1 inhibitor, CSN deneddyl inh)
CNC(=O)c1c(NC(=O)c2ccc(S(=O)(=O)N3CCCc4ccccc43)cc2)sc2c1CCN(C)C2	HNF4A DNA FP 32.3, TPT1 inhibitor 103.3 | TPT1 inh confirm 79.4 | RNase T1 counter 87.6
C#CCN[C@@H]1CCc2ccccc21	none (no result: HNF4A DNA FP, TPT1 inhibitor, CSN deneddyl inh)
O=C(CCN1C(=O)/C(=C\c2cccs2)SC1=S)Nc1ccccn1	TPT1 inhibitor 31.7 | TPT1 inh confirm 27.6 | RNase T1 counter 41.0
COc1ccc(NC(=O)CN(C)S(=O)(=O)c2ccc(Cl)cc2)c([N+](=O)[O-])c1	none
CCc1nnc(NC(=O)CSc2sc3c(O)cc(=O)[nH]c3c2C#N)s1	TPT1 inhibitor 49 | TPT1 inh confirm inactive | RNase T1 counter inactive
CC[C@H](C)/C=C(C)/C=C/C(=O)Cc1cc(O)c(C)c(O)c1C=O	TPT1 inhibitor 34 | TPT1 inh confirm 31 | RNase T1 counter 41
Cc1ccc(-n2c(SCC(=O)Nc3ccccc3-c3ccccc3)nnc2-c2ccccc2)cc1	none (no result: HNF4A DNA FP, TPT1 inhibitor, CSN deneddyl inh)
CCOC(=O)/C(C#N)=C\c1ccc(CC)s1	none
O=C(CSc1nnc(Cc2cccs2)n1-c1ccccc1)Nc1ccccc1-c1ccccc1	none (no result: HNF4A DNA FP, TPT1 inhibitor, CSN deneddyl inh)
Cn1cc(/C=C/c2cc[n+](C)cc2)c2cc(F)ccc21	TPT1 inhibitor 40.3 (no result: NR1D1 modulator) | TPT1 inh confirm 49.4 | RNase T1 counter 55.9
CC(=O)Oc1c(C)cc(OCC(O)CNC(C)C)c(C)c1C (centres undefined)	none (no result: HNF4A DNA FP, TPT1 inhibitor, CSN deneddyl inh)
COCCn1c(N)c(C#N)c2nc3ccccc3nc21	none
COc1cc(/C=C2/C(=O)NN(c3cccc(C)c3)C2=O)cc([N+](=O)[O-])c1O	none
COc1ccccc1N1C(=O)C2C(C(=O)c3ccccc3)=NN(c3ccccc3)C2C1=O (centres undefined)	none
N#C/C(=C\c1ccc(N2CCOCC2)o1)c1nc2ccccc2[nH]1	TPT1 inhibitor 182 | TPT1 inh confirm 158 | RNase T1 counter 144
COc1ccc(/C=C(\C#N)C(=O)C(C)(C)n2cncn2)cc1	TPT1 inhibitor 33 | TPT1 inh confirm inactive | RNase T1 counter inactive
O=C(NCCc1ccccc1)c1cnc2sccn2c1=O	TPT1 inhibitor 32.6 | TPT1 inh confirm inactive | RNase T1 counter inactive
CN1CCN(/N=C/c2ccc(-c3ccc([N+](=O)[O-])cc3Cl)o2)CC1	TPT1 inhibitor 29.6 | TPT1 inh confirm 35.4 | RNase T1 counter 48.7
Cn1c(-c2c(N)n(C3CCCC3)c3nc4ccccc4nc23)nc2ccccc21	TPT1 inhibitor 38.6 | TPT1 inh confirm 43.5 | RNase T1 counter 51.0
COc1ccccc1N1C(=O)S/C(=C\c2cc(C)n(C)c2C)C1=O	none
NS(=O)(=O)c1ccc(-c2ccc(/C=C3\NC(=S)NC3=O)o2)cc1	HNF4A DNA FP 36.0, TPT1 inhibitor 45.5 | TPT1 inh confirm 70.0 | RNase T1 counter 79.7
Cc1ccc(-c2cc(-c3nnc(SCC(=O)N4c5ccccc5Sc5ccccc54)n3N)[nH]n2)cc1	none (no result: HNF4A DNA FP, TPT1 inhibitor, CSN deneddyl inh)
N=C1/C(=C\c2ccc(SCc3ccccc3)o2)C(=O)N=C2SC(CC(=O)N3CCOCC3)=NN12	TPT1 inhibitor 26.6 | TPT1 inh confirm 27.6 | RNase T1 counter 39.4
CC/C(=N\Nc1ccc([N+](=O)[O-])cc1)c1ccccc1	TPT1 inhibitor 39 (no result: NR1D1 modulator) | TPT1 inh confirm 47 | RNase T1 counter 60
C=CCN=C1S/C(=C\c2ccc(N(C)C)cc2)C(=O)N1CC=C	HNF4A DNA FP 36.4, TPT1 inhibitor 43.9 | TPT1 inh confirm 49.7 | RNase T1 counter 63.3
